# Calls of active or inactive are those of the source. The calls are words filed in the database; no cut-off is given here.
# System: not listed separately
# Test: Drug concentration in Sprague-Dawley rat plasma at 10 mg/kg, ip at 24 hrs by LC-MS/MS analysis
# Format: ADME, organism-based
# Conditions: not given
# Procedure, shortened: (§1)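 Single intraperitoneal dose to 4-week-old male rats (n = 4); vehicle 36.1% PEG400/9.1% ethanol/4.6% Solutol/50% H₂O. Tail-nick whole blood (ca. 70 μL) collected at 0, 0.5, 1, 2, 4, 6 and 24 h postdose. Plasma drug levels quantified by LC-MS/MS with an internal standard.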
row,concentration at 24 h [µM],SMILES
1,2,CCCCCCCCCCc1ccc(-c2noc(CCCN)n2)cc1.Cl

# Target: Sphingosine kinase 1 (Mus musculus, UniProt Q8CI15)
# Sequence (Q8CI15 whole entry): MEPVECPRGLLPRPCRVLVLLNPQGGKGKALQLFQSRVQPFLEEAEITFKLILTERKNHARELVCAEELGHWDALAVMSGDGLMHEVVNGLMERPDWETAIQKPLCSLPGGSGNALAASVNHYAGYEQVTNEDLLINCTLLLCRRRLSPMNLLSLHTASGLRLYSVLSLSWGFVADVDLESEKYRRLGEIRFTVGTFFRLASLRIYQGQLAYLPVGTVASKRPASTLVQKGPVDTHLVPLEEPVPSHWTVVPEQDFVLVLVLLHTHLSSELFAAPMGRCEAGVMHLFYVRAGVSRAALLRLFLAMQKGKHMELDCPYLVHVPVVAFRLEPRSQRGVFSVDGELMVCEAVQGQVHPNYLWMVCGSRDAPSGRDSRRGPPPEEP
# Test: Inhibition of recombinant mouse SphK1 transfected in HEK293T cells using D-erythro-sphingosine measured after 20 mins in presence of gamma-[p32]-ATP by autoradiography and liquid scintillation counting method
# Format: cell-based
# Conditions: not given
row,IC50 [µM],SMILES
1,≥ 30,CCCCCCCCCCc1ccc(-c2noc(CCCN)n2)cc1.Cl

# Species on record: Mus musculus
# Test: Selectivity ratio of IC50 for mouse SphK1 to recombinant mouse Snps2
# Conditions: not given
row,Ratio IC50,SMILES
1,15,CCCCCCCCCCc1ccc(-c2noc(CCCN)n2)cc1.Cl

# Target: T1, Sphingosine kinase 2 (Mus musculus, UniProt Q9JIA7)
# T1 sequence (Q9JIA7 whole entry): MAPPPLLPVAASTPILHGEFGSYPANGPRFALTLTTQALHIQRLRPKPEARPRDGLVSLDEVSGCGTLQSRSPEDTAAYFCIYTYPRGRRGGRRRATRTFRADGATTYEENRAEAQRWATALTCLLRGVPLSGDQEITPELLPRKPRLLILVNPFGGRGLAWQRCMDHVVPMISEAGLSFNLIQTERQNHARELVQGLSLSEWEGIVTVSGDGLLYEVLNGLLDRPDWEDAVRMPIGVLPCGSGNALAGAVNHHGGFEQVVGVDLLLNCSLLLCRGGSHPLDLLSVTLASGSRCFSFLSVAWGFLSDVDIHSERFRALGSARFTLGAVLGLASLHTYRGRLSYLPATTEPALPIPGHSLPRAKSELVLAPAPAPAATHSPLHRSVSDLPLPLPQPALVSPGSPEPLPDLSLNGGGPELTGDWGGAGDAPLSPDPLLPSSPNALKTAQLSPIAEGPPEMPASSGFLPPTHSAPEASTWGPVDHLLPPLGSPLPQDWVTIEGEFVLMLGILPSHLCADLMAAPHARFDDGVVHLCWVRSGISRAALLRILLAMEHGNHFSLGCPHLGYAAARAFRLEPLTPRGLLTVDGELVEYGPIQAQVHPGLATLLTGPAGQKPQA
# Test: Inhibition of recombinant mouse SphK2 transfected in HEK293T cells using D-erythro-sphingosine measured after 20 mins in presence of gamma-[p32]-ATP by autoradiography and liquid scintillation counting method
# Format: cell-based
# Conditions: not given
# Procedure, shortened: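 Lysate of mouse SphK2 from baculovirus-infected Sf9 or transfected HEK293T cells (0.02–0.03 mg protein). Buffer: 20 mM Tris-Cl pH 7.4 with MgCl₂, phosphatase/protease inhibitors, 10% glycerol and 1 M KCl. Substrate 5 μM D-erythro-sphingosine, 10 μM γ-[³²P]ATP, compound 10–30,000 nM. Reaction run 20 min at 37 °C, then lipids extracted and separated by TLC. Product detected by autoradiography and quantified by scintillation counting; run in duplicate.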
row,IC50 [µM],SMILES
1,30,CCCCCCCCCCc1ccc(-c2noc(CCCN)n2)cc1.Cl

# Target: T2, Sphingosine-1-phosphate transporter SPNS2 (Mus musculus, UniProt Q91VM4)
# T2 sequence (Q91VM4 whole entry): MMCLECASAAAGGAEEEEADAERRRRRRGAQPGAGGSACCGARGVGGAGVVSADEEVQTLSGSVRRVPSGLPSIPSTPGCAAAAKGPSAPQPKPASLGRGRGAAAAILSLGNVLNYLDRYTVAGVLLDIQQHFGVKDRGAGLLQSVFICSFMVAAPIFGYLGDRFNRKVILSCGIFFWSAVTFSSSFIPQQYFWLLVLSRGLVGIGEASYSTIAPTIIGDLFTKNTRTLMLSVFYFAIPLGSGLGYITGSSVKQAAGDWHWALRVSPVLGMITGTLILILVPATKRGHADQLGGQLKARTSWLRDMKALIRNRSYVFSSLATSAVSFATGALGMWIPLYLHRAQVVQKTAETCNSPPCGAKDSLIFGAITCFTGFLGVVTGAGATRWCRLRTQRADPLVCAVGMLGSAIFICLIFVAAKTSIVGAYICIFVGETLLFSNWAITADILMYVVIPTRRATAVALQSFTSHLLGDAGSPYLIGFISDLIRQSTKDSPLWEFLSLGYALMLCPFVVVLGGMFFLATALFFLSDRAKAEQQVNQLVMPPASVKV
# Test: (§2) Inhibition of mouse Spns2 transfected in human HeLa cells by measuring S1P release by LC/MS analysis
# Format: cell-based
# Conditions: not given
# Procedure, shortened: (§3)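 Mouse Spns2-transfected HeLa cells (G418-selected) held 18–20 h in RPMI 1640/0.2% fatty acid-free BSA containing 1 mM 4-deoxypyridoxine, 2 mM NaF and 0.2 mM Na₃VO₄ across a compound concentration series. Released S1P quantified by LC-MS/MS with d₇-S1P internal standard; IC50 calculated from the concentration–effect curve.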
row,IC50 [µM],SMILES
1,1.93,CCCCCCCCCCc1ccc(-c2noc(CCCN)n2)cc1.Cl

# Target: T3, Sphingosine-1-phosphate transporter SPNS2 (Mus musculus) (UniProt Q91VM4)
# T3 sequence (whole entry): T2 sequence (Q91VM4 whole entry)
# Test: as §2
# Format: cell-based
# Conditions: dose <= 5.0 µM, DDE = dose-dependent effect
# Procedure, shortened: as §3
row,inhibition,SMILES
1,Dde,CCCCCCCCCCc1ccc(-c2noc(CCCN)n2)cc1.Cl

# System: Mus musculus
# Test: In vivo inactivation of Spns2 gene in C57BL/6j mouse assessed as decrease in circulating lymphocytes at 20 mg/kg, ip measured after 4 hrs by blood analyzer
# Format: functional, organism-based
# Conditions: not given
# Procedure, shortened: (§4)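 Blood drawn 4 h postdose. Lymphocytes counted from 20 μL blood on a haematology analyzer; plasma S1P quantified by LC-MS/MS. Compared with vehicle-treated controls by t-test.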
row,SMILES,inhibition
1,CCCCCCCCCCc1ccc(-c2noc(CCCN)n2)cc1.Cl,Active

# System: Rattus norvegicus
# Test: In vivo inactivation of Spns2 gene in Sprague-Dawley rat assessed as decrease in circulating lymphocytes at 10 mg/kg, ip measured upto 24 hrs by blood analyzer
# Format: functional
# Set-up: scale not given: the % may be the effect or the level left
# Conditions: not given
# Procedure, shortened: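 Male rats 4 weeks old (n = 4) received a single intraperitoneal dose in PEG400/ethanol/Solutol/water vehicle. Tail-nick blood sampled at 0, 0.5, 1, 2, 4, 6 and 24 h. Lymphocytes counted from 20 μL blood on a haematology analyzer; counts compared with time 0.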
row,SMILES,Activity [%]
1,CCCCCCCCCCc1ccc(-c2noc(CCCN)n2)cc1.Cl,25

# System: Mus musculus
# Test: In vivo inactivation of Spns2 gene in C57BL/6j mouse assessed as decrease in plasma S1P at 20 mg/kg, ip measured after 4 hrs by LC-MS/MS analysis
# Format: functional, organism-based
# Conditions: not given
# Procedure, shortened: as §4
row,SMILES,inhibition
1,CCCCCCCCCCc1ccc(-c2noc(CCCN)n2)cc1.Cl,Active

# Species on record: Mus musculus
# Test: Selectivity ratio of IC50 for mouse SphK2 to recombinant mouse Snps2
# Conditions: not given
row,Ratio IC50,SMILES
1,15,CCCCCCCCCCc1ccc(-c2noc(CCCN)n2)cc1.Cl

# Target: T3, Sphingosine-1-phosphate transporter SPNS2 (Mus musculus)
# Test: Inhibition of mouse Spns2 transfected in human HeLa cells by measuring S1P release at 2 uM by LC/MS analysis relative to control
# Format: cell-based
# Conditions: not given
# Procedure, shortened: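 HeLa cells stably transfected with mouse Spns2 and selected with G418, grown to near confluence. Medium replaced with RPMI 1640/0.2% fatty acid-free BSA containing 1 mM 4-deoxypyridoxine, 2 mM NaF and 0.2 mM Na₃VO₄. Compound added to duplicate wells, incubated 18–20 h. Medium S1P measured by LC-MS/MS against d₇-S1P after TCA precipitation and methanol extraction. Inhibition expressed relative to no-inhibitor control.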
row,inhibition [%],SMILES
1,59,CCCCCCCCCCc1ccc(-c2noc(CCN)n2)cc1
2,29,CCCCCCCCCCc1ccc(-c2noc([C@H]3CCC[C@@H](N)C3)n2)cc1
3,35,CCCCCCCCC(=O)Nc1ccc(-c2noc(CCCN)n2)cc1
4,70,CCCCCCCCc1ccc(-c2noc(CCCN)n2)cc1
5,67,CCCCCCCCCCc1ccc(-c2noc(CCCN)n2)cc1.Cl
6,55,CCCCCCc1ccc(-c2noc(CCCN)n2)cc1
7,40,CCCCCCCCc1ccc(CCc2noc(CCCN)n2)cc1
8,49,CCCCCCCCCCc1ccc(-c2coc(CCCN)n2)cc1
9,40,CCCCCCCCCCc1ccc(-c2noc([C@H](CCCCN)NC(C)=O)n2)cc1
10,55,CCCCCCCCCCc1ccc(-c2noc(CCCCN)n2)cc1
11,45,CCCCCCCCCCc1ccc(-c2csc(CCCN)n2)cc1
12,21,CCCCCCCCCCc1ccc(-c2noc([C@@H]3CCCN3)n2)cc1
13,0,CCCCCCCCNC(=O)c1ccc(-c2noc(CCCN)n2)cc1
14,0,CCCCCCCCCCc1ccc(-c2noc(CC(O)CN3CCOCC3)n2)cc1 (configuration not stated)
15,65,CCCCCCCCCCc1ccc(-c2noc(C3CNC3)n2)cc1
16,63,CCCCCCCCCCc1ccc(-c2c[nH]c(CCCN)n2)cc1
17,0,CCCCCCCCCCc1ccc(-c2noc(CC(CN)OC(C)=O)n2)cc1 (configuration not stated)
18,49,CCCCCCCCCOc1ccc(-c2noc(CCCN)n2)cc1
19,38,CCCCCCCCCCc1ccc(-c2noc([C@@H]3CC[C@H](N)C3)n2)cc1
20,66,CCCCCCCCCCc1ccc(-c2noc(C3CCNCC3)n2)cc1

row,inhibition [%],SMILES
1,40,CCCCCCCCCCc1ccc(-c2noc([C@@H](N)CCCN)n2)cc1
2,43,CCCCCCCCCCc1ccc(-c2noc([C@@H](N)CCCCN)n2)cc1
3,26,CCCCCCCCCCc1ccc(-c2noc([C@H]3CCNC3)n2)cc1
4,45,CCCCCCCCCCc1ccc(-c2ccnn2CCCN)cc1
5,52,CCCCCCCc1ccc(-c2noc(CCCN)n2)cc1
6,50,CCCCCCCCCCc1ccc(-c2cnn(CCCN)c2)cc1
7,44,CCCCCCCCCCc1ccc(-c2noc(C[C@@H]3CCNC3)n2)cc1
8,0,CCCCCCCCCCc1ccc(-c2noc(CCCN3CCCCC3)n2)cc1
9,62,CCCCCCCCCCc1ccc(-c2noc([C@@H]3CCNC3)n2)cc1
10,14,CCCCCCCCCCc1ccc(-c2noc([C@@H](N)CCN)n2)cc1
11,51,CCCCCCCCCCc1ccc(-c2cn(C)c(CCCN)n2)cc1
12,5,CCCCCCCCCCc1ccc(-c2noc(CC(O)CNCC)n2)cc1 (configuration not stated)
13,12,CCCCCCCCCCc1ccc(-c2noc([C@H]3CCCN3)n2)cc1
14,61,CCCCCCCCCCc1ccc(-c2noc(CC(O)CN(C)C)n2)cc1 (configuration not stated)
15,45,CCCCCCCCCCc1ccc(-c2noc(CCCNC)n2)cc1
16,49,CCCCCCCCCCCc1ccc(-c2noc(CCCN)n2)cc1
17,19,CCCCCCCCCCc1ccc(-c2noc(CN3CCNCC3)n2)cc1
18,8,CCCCCCCOc1ccc2cc(-c3noc(CCCN)n3)ccc2c1
19,3,CCCCCCCCCCc1ccc(-c2noc(CCCN3CCCC3)n2)cc1
20,24,CCCCCCCCCOc1ccc(-c2noc(CCCN)n2)cc1C(F)(F)F

row,inhibition [%],SMILES
1,61,CCCCCCCCCc1ccc(-c2noc(CCCN)n2)cc1
2,21,CCCCCCCCCCc1ccc(-c2noc(CC(O)CN3CCCC3)n2)cc1 (configuration not stated)
3,44,CCCCCCCCCCc1ccc(-c2ccn(CCCN)n2)cc1
4,2,CCCCCCCCCCc1ccc(-c2noc(-c3cccc(CN)c3)n2)cc1
5,59,CCCCCCCCCCc1ccc(-c2nnc(CCCN)o2)cc1
6,5,CCCCCCCCCCc1ccc(-c2noc(CC[C@@H](N)C(=O)O)n2)cc1
7,5,CCCCCCCCCCc1ccc(-c2noc(C(Cl)CCN)n2)cc1 (configuration not stated)
8,50,CCCCCCCCCCc1ccc(-c2noc([C@H](N)CCCCN)n2)cc1
9,50,CCCCCCCCCOc1ccc(-c2noc(CCCN)n2)cc1F
10,63,CCCCCCCCCCc1ccc(-c2noc(CC3CNC3)n2)cc1
11,11,CCCCCCCC(=O)NCc1ccc(-c2noc(CCCN)n2)cc1
12,8,CCCCCCCCCCc1ccc(-c2noc(CCCN(C)C)n2)cc1
13,2,CCCCCCCCCCc1ccc(-c2noc(CCCN3CCOCC3)n2)cc1
14,13,CCCCCCCCCCc1ccc(-c2noc([C@@H]3CCC[C@@H](N)C3)n2)cc1
15,59,CCCCCCCCCCc1ccc(-c2noc(CC(O)CN)n2)cc1 (configuration not stated)
16,26,CCCCCCCCCCc1cccc(-c2noc(CCCN)n2)c1
17,62,CCCCCCCCCCc1ccc(-c2noc(CN)n2)cc1
18,2,CCCCCCCCCCc1ccc(-c2noc(CC(O)CN3CCCCC3)n2)cc1 (configuration not stated)
19,34,CCCCCCCCCc1ccc(Cc2noc(CCCN)n2)cc1

row,SMILES,inhibition [%]
1,CCCCCCCCCCc1ccc(-c2noc(C[C@H](C)N)n2)cc1,44

# System: not listed separately
# Test: Drug concentration in Sprague-Dawley rat plasma at 10 mg/kg, ip at 2 hrs by LC-MS/MS analysis
# Format: ADME, organism-based
# Conditions: not given
# Procedure, shortened: as §1
row,concentration at 2 h [µM],SMILES
1,5,CCCCCCCCCCc1ccc(-c2noc(CCCN)n2)cc1.Cl

# System: not listed separately
# Test: Half life in Sprague-Dawley rat plasma at 10 mg/kg, ip by LC-MS/MS analysis
# Format: ADME, organism-based
# Conditions: not given
# Procedure, shortened: as §1
row,half-life [h],SMILES
1,> 8,CCCCCCCCCCc1ccc(-c2noc(CCCN)n2)cc1.Cl

# Source: ChEMBL document CHEMBL5154924, “Discovery of In Vivo Active Sphingosine-1-phosphate Transporter (Spns2) Inhibitors” (J Med Chem, 2022)
